# Assay results: ChEMBL document CHEMBL2375290, “Nonclassical antifolates, part 3: synthesis, biological evaluation and molecular modeling study of some new 2-heteroarylthio-quinazolin-4-ones” (Eur J Med Chem, 2013)
# Experiments:
# [1] = system: Staphylococcus aureus; test: Antimicrobial activity against Staphylococcus aureus after 24 hrs by micro-dilution susceptibility method; assay type: functional
# Summary of the method: (§1)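 Broth microdilution in Müller-Hinton broth against S. aureus IFO 3060, B. subtilis IFO 3007, E. coli IFO 3301 and P. aeruginosa IFO 3448. These are the same standard strains used in the disc-diffusion primary screen. Compounds were solubilized in DMSO. MIC recorded as the minimal inhibitory concentration.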
# [2] = system: Micrococcus luteus; test: Antimicrobial activity against Micrococcus luteus at 200 ug after 24 hrs by agar disc diffusion method; assay type: functional; conditions: read-out: DIZ
# [3] = system: Bacillus subtilis; test: Antimicrobial activity against Bacillus subtilis after 24 hrs by micro-dilution susceptibility method; assay type: functional; summary of the method: as §1
# [4] = system: Pseudomonas aeruginosa; test: Antimicrobial activity against Pseudomonas aeruginosa at 200 ug after 24 hrs by agar disc diffusion method; assay type: functional; conditions: read-out: DIZ
# [5] = system: Escherichia coli; test: Antimicrobial activity against Escherichia coli after 24 hrs by micro-dilution susceptibility method
# [6] = system: Staphylococcus aureus; test: Antimicrobial activity against Staphylococcus aureus at 200 ug after 24 hrs by agar disc diffusion method; assay type: functional; conditions: read-out: DIZ
# [7] = system: Bacillus subtilis; test: Antimicrobial activity against Bacillus subtilis at 200 ug after 24 hrs by agar disc diffusion method; assay type: functional; conditions: read-out: DIZ
# [8] = molecular target: T1, Dihydrofolate reductase (Bos taurus, UniProt P00376); test: Inhibition of bovine DHFR after 2 mins by spectrophotometry
# T1 sequence (P00376 whole entry): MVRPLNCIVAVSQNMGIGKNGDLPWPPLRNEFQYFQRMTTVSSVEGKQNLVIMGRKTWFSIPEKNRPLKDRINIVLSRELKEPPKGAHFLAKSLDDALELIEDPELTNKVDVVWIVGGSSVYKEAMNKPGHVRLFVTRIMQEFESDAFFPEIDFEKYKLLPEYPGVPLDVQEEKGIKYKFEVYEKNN
# [9] = system: Escherichia coli; test: Antimicrobial activity against Escherichia coli at 200 ug after 24 hrs by agar disc diffusion method; assay type: functional; conditions: read-out: DIZ
# [10] = system: MDA-MB-435; test: Cytotoxicity against human MDA-MB-435 cells at 10 uM after 48 hrs by coulter counter analysis; assay type: functional; conditions: MDA-MB-435, 48 h, read-out: GI
# [11] = system: MDA-MB-231; test: Cytotoxicity against human MDA-MB-231 cells at 10 uM after 48 hrs by coulter counter analysis; assay type: functional; conditions: MDA-MB-231, 48 h, read-out: GI
# [12] = system: RXF 393; test: Cytotoxicity against human RXF393 cells at 10 uM after 48 hrs by coulter counter analysis; assay type: functional; conditions: RXF 393, 48 h, read-out: GI
# [13] = system: A549; test: Cytotoxicity against human A549/ATCC cells at 10 uM after 48 hrs by coulter counter analysis; assay type: functional; conditions: A549, 48 h, read-out: GI
# [14] = Cytotoxicity against human EKVX cells at 10 uM after 48 hrs by coulter counter analysis; assay type: functional; conditions: read-out: GI
# [15] = system: SNB-75; test: Cytotoxicity against human SNB75 cells at 10 uM after 48 hrs by coulter counter analysis; assay type: functional; conditions: SNB-75, 48 h, read-out: GI
# [16] = system: Hs-578T; test: Cytotoxicity against human Hs578T cells at 10 uM after 48 hrs by coulter counter analysis; assay type: functional; conditions: read-out: GI
# [17] = system: NCI-H522; test: Cytotoxicity against human NCI-H522 cells at 10 uM after 48 hrs by coulter counter analysis; assay type: functional; conditions: NCI-H522, 48 h, read-out: GI
# [18] = system: MCF7; test: Cytotoxicity against human MCF7 cells at 10 uM after 48 hrs by coulter counter analysis; assay type: functional; conditions: MCF7, 48 h, read-out: GI
# [19] = system: RPMI-8226; test: Cytotoxicity against human RPMI8226 cells at 10 uM after 48 hrs by coulter counter analysis; assay type: functional; conditions: RPMI-8226, 48 h, read-out: GI
# [20] = system: SN12C; test: Cytotoxicity against human SN12C cells at 10 uM after 48 hrs by coulter counter analysis; assay type: functional; conditions: read-out: GI
# [21] = system: CCRF-CEM; test: Cytotoxicity against human CCRF-CEM cells at 10 uM after 48 hrs by coulter counter analysis; assay type: functional; conditions: read-out: GI
# [22] = system: A498; test: Cytotoxicity against human A498 cells at 10 uM after 48 hrs by coulter counter analysis; assay type: functional; conditions: A498, 48 h, read-out: GI
# [23] = system: PC-3; test: Cytotoxicity against human PC3 cells at 10 uM after 48 hrs by coulter counter analysis; assay type: functional; conditions: PC-3, 48 h, read-out: GI
# [24] = system: T47D; test: Cytotoxicity against human T47D cells at 10 uM after 48 hrs by coulter counter analysis; assay type: functional; conditions: read-out: GI
# [25] = system: LOX IMVI; test: Cytotoxicity against human LOXIMVI cells at 10 uM after 48 hrs by coulter counter analysis; assay type: functional; conditions: read-out: GI
# [26] = system: SR; test: Cytotoxicity against human SR cells at 10 uM after 48 hrs by coulter counter analysis; assay type: functional; conditions: read-out: GI
# [27] = system: CAKI-1; test: Cytotoxicity against human Caki1 cells at 10 uM after 48 hrs by coulter counter analysis; assay type: functional; conditions: CAKI-1, 48 h, read-out: GI
# [28] = system: IGROV-1; test: Cytotoxicity against human IGROV1 cells at 10 uM after 48 hrs by coulter counter analysis; assay type: functional; conditions: IGROV-1, 48 h, read-out: GI
# [29] = system: HL-60(TB); test: Cytotoxicity against human HL-60(TB) cells at 10 uM after 48 hrs by coulter counter analysis; assay type: functional; conditions: HL-60, 48 h, read-out: GI
# [30] = system: MOLT-4; test: Cytotoxicity against human MOLT4 cells at 10 uM after 48 hrs by coulter counter analysis; assay type: functional; conditions: MOLT-4, 48 h, read-out: GI
# [31] = system: NCI-H23; test: Cytotoxicity against human NCI-H23 cells at 10 uM after 48 hrs by coulter counter analysis; assay type: functional; conditions: NCI-H23, 48 h, read-out: GI
# [32] = system: SK-MEL-5; test: Cytotoxicity against human SK-MEL-5 cells at 10 uM after 48 hrs by coulter counter analysis; assay type: functional; conditions: SK-MEL-5, 48 h, read-out: GI
# [33] = system: UO-31; test: Cytotoxicity against human UO31 cells at 10 uM after 48 hrs by coulter counter analysis; assay type: functional; conditions: UO-31, 48 h, read-out: GI
# [34] = system: SF-295; test: Cytotoxicity against human SF295 cells at 10 uM after 48 hrs by coulter counter analysis; assay type: functional; conditions: SF-295, 48 h, read-out: GI
# [35] = system: SNB-19; test: Cytotoxicity against human SNB19 cells at 10 uM after 48 hrs by coulter counter analysis; assay type: functional; conditions: SNB-19, 48 h, read-out: GI
# [36] = system: OVCAR-4; test: Cytotoxicity against human OVCAR4 cells at 10 uM after 48 hrs by coulter counter analysis; assay type: functional; conditions: OVCAR-4, 48 h, read-out: GI
# [37] = system: Malme-3M; test: Cytotoxicity against human MALME-3M cells at 10 uM after 48 hrs by coulter counter analysis; assay type: functional; conditions: read-out: GI
# [38] = Cytotoxicity against human NCI-ADR-RES cells at 10 uM after 48 hrs by coulter counter analysis; assay type: functional; conditions: read-out: GI
# [39] = system: UACC-62; test: Cytotoxicity against human UACC62 cells at 10 uM after 48 hrs by coulter counter analysis; assay type: functional; conditions: UACC-62, 48 h, read-out: GI
# [40] = system: NCI-H226; test: Cytotoxicity against human NCI-H226 cells at 10 uM after 48 hrs by coulter counter analysis; assay type: functional; conditions: NCI-H226, 48 h, read-out: GI
smiles,measurement,setting,value
CCOC(=O)c1nc(N)sc1Sc1nc2ccc(C)cc2c(=O)n1-c1ccccc1,MIC,[1],2 µg/mL
same,zone of inhibition at 200 µg/disc,[2],14 mm
same,MIC,[3],2 µg/mL
same,zone of inhibition at 200 µg/disc,[4],12 mm
same,MIC,[5],4 µg/mL
same,zone of inhibition at 200 µg/disc,[6],24 mm
same,zone of inhibition at 200 µg/disc,[7],26 mm
same,IC50,[8],1 µM
same,zone of inhibition at 200 µg/disc,[9],18 mm
Nc1ncc(Sc2nc3ccc(Cl)cc3c(=O)n2-c2ccccc2)s1,inhibition of growth at 10 µM,[10],< 10%
same,inhibition of growth at 10 µM,[11],21.5%
same,inhibition of growth at 10 µM,[12],< 10%
same,inhibition of growth at 10 µM,[13],< 10%
same,inhibition of growth at 10 µM,[14],12.9%
same,MIC,[1],8 µg/mL
same,inhibition of growth at 10 µM,[15],< 10%
same,inhibition of growth at 10 µM,[16],< 10%
same,zone of inhibition at 200 µg/disc,[2],14 mm
same,inhibition of growth at 10 µM,[17],14%
same,inhibition of growth at 10 µM,[18],19%
same,inhibition of growth at 10 µM,[19],< 10%
same,inhibition of growth at 10 µM,[20],< 10%
same,inhibition of growth at 10 µM,[21],< 10%
same,inhibition of growth at 10 µM,[22],< 10%
same,inhibition of growth at 10 µM,[23],10.2%
same,inhibition of growth at 10 µM,[24],19.1%
same,inhibition of growth at 10 µM,[25],11.2%
same,MIC,[3],4 µg/mL
same,inhibition of growth at 10 µM,[26],29.1%
same,inhibition of growth at 10 µM,[27],24.1%
same,zone of inhibition at 200 µg/disc,[4],8 mm
same,inhibition of growth at 10 µM,[28],< 10%
same,inhibition of growth at 10 µM,[29],< 10%
same,inhibition of growth at 10 µM,[30],< 10%
same,inhibition of growth at 10 µM,[31],10.9%
same,zone of inhibition at 200 µg/disc,[6],18 mm
same,zone of inhibition at 200 µg/disc,[7],22 mm
same,IC50,[8],4 µM
same,inhibition of growth at 10 µM,[32],< 10%
same,inhibition of growth at 10 µM,[33],< 10%
same,inhibition of growth at 10 µM,[34],< 10%
same,inhibition of growth at 10 µM,[35],< 10%
same,inhibition of growth at 10 µM,[36],< 10%
same,inhibition of growth at 10 µM,[37],< 10%
same,inhibition of growth at 10 µM,[38],< 10%
same,zone of inhibition at 200 µg/disc,[9],8 mm
same,inhibition of growth at 10 µM,[39],< 10%
same,inhibition of growth at 10 µM,[40],25.7%
CCOC(=O)c1nc(N)sc1Sc1nc2ccc(Cl)cc2c(=O)n1Cc1ccccc1,MIC,[1],4 µg/mL
same,zone of inhibition at 200 µg/disc,[2],14 mm
same,MIC,[3],2 µg/mL
same,zone of inhibition at 200 µg/disc,[4],8 mm
same,MIC,[5],4 µg/mL
same,zone of inhibition at 200 µg/disc,[6],20 mm
same,zone of inhibition at 200 µg/disc,[7],22 mm
same,IC50,[8],1 µM
same,zone of inhibition at 200 µg/disc,[9],20 mm
